# According to ChEMBL document CHEMBL1138278, “Aromatic amide derivatives of 5,6-dimethoxy-2,3-dihydro-1H-inden(-1-yl)acetic acid as anti-inflammatory agents free of ulcerogenic liability” (Bioorg Med Chem Lett, 2007):
# Assays:
# Rattus norvegicus [1] = assay: Antiarthritic activity against adjuvant-induced arthritis in Wistar rat assessed as weight change at 100 mg/kg, po; assay type: functional
# In short: (§1)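 Male Wistar rats (160 ± 10 g) dosed orally once daily for 14 days, from the day before injecting 0.1 ml Freund's complete adjuvant into the subplantar surface of the right hind paw. Paw swelling, including the uninjected left paw, and body weight recorded. Means ± SEM, n = 6; p < 0.05 versus control.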
# Rattus norvegicus [2] = assay: Antiinflammatory activity in Wistar rat assessed as inhibition of carrageenan-induced paw edema at 100 mg/kg, after 6 hrs; assay type: functional
# In short: (§2)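 Male Wistar rats (170 ± 20 g) dosed orally: test agents at 100 mg/kg, reference at 10 mg/kg. One hour later, 0.1 ml of 1% carrageenan injected subplantar into the right hind paw.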
# Rattus norvegicus [3] = assay: Antiinflammatory in SKF-525A pretreated Wistar rat assessed as inhibition of carrageenan-induced paw edema at 100 mg/kg, po after 1 hr; assay type: functional
# Rattus norvegicus [4] = assay: Antipyretic activity against LPS-induced pyresis in Wistar rat assessed as change in rectal temperature at 100 mg/kg, po after 5 hrs; assay type: functional
# In short: (§3)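 Male Wistar rats (170 ± 20 g) dosed orally: test agents at 100 mg/kg, indomethacin and aspirin at 10 mg/kg and 100 mg/kg. Half an hour later, LPS in apyrogenic saline given at 100 µg/kg i.p. Rectal temperature taken by telethermometer probe immediately before LPS and hourly from 1 to 7 h after. Change in temperature reported; means ± SEM, n = 6.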
# Mus musculus [5] = assay: Analgesic activity in Swiss Albino mouse assessed as inhibition of acetic acid-induced writhing responses at 100 mg/kg, po after 1 hr; assay type: functional
# In short: (§4)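 Mice dosed orally; one hour later injected i.p. with 1% v/v acetic acid at 0.1 ml/10 g. Writhings counted over 15 min, starting five minutes after injection. Means ± SEM, n = 6; p < 0.05 versus control group.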
# Rattus norvegicus [6] = assay: Antiinflammatory activity in Wistar rat assessed as inhibition of carrageenan-induced paw edema at 100 mg/kg, after 24 hrs; assay type: functional; in short: as §2
# Rattus norvegicus [7] = assay: Antiinflammatory activity in Wistar rat assessed as inhibition of carrageenan-induced paw edema at 100 mg/kg, after 3 hrs; assay type: functional; in short: as §2
# Mus musculus [8] = assay: Analgesic activity in Swiss Albino mouse assessed as number of acetic acid-induced writhing at 100 mg/kg, po after 1 hr relative to control; assay type: functional; in short: as §4
# Rattus norvegicus [9] = assay: Antiarthritic activity against adjuvant-induced arthritis in Wistar rat assessed as inhibition of paw edema at 100 mg/kg, po on day 3; assay type: functional; settings: 72 h; in short: as §1
# Rattus norvegicus [10] = assay: Antiinflammatory in SKF-525A pretreated Wistar rat assessed as inhibition of carrageenan-induced paw edema at 100 mg/kg, po after 3 hrs; assay type: functional
# Rattus norvegicus [11] = assay: Antiinflammatory in SKF-525A pretreated Wistar rat assessed as inhibition of carrageenan-induced paw edema at 100 mg/kg, po after 4 hrs; assay type: functional
# Rattus norvegicus [12] = assay: Antiinflammatory activity in Wistar rat assessed as inhibition of carrageenan-induced paw edema at 100 mg/kg, after 1 hr; assay type: functional; in short: as §2
# Rattus norvegicus [13] = assay: Antipyretic activity against LPS-induced pyresis in Wistar rat assessed as change in rectal temperature at 100 mg/kg, po after 7 hrs; assay type: functional; in short: as §3
# Rattus norvegicus [14] = assay: Antipyretic activity against LPS-induced pyresis in Wistar rat assessed as change in rectal temperature at 100 mg/kg, po after 2 hrs; assay type: functional; in short: as §3
# Rattus norvegicus [15] = assay: Antipyretic activity against LPS-induced pyresis in Wistar rat assessed as change in rectal temperature at 100 mg/kg, po after 3 hrs; assay type: functional; in short: as §3
# Rattus norvegicus [16] = assay: Antiinflammatory activity in Wistar rat assessed as inhibition of carrageenan-induced paw edema at 100 mg/kg, after 2 hrs; assay type: functional; in short: as §2
# Rattus norvegicus [17] = assay: Antiinflammatory activity in Wistar rat assessed as inhibition of carrageenan-induced paw edema at 100 mg/kg, after 4 hrs; assay type: functional; in short: as §2
# Rattus norvegicus [18] = assay: Antipyretic activity against LPS-induced pyresis in Wistar rat assessed as change in rectal temperature at 100 mg/kg, po after 6 hrs; assay type: functional; in short: as §3
# Rattus norvegicus [19] = assay: Toxicity in 24 hrs fasted Wistar rat assessed as ulcer index at 100 mg/kg, po after 6 hrs; assay type: organism-based; set-up: dose 100 mg/kg, route oral; settings: in vivo
# In short: (§5)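 Male Wistar rats (175 ± 25 g) fasted 24 h and dosed orally. Acute arm: test agents at 100 mg/kg, indomethacin at 30 mg/kg; rats killed after 6 h, stomachs opened along the greater curvature and scored for ulcers. Chronic arm: 14-day dosing, stomachs examined post mortem at the end of the arthritis study. Ulcer index means ± SEM, n = 4.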
# Rattus norvegicus [20] = assay: Antiinflammatory in SKF-525A pretreated Wistar rat assessed as inhibition of carrageenan-induced paw edema at 100 mg/kg, po after 6 hrs; assay type: functional
# Rattus norvegicus [21] = assay: Antiinflammatory in SKF-525A pretreated Wistar rat assessed as inhibition of carrageenan-induced paw edema at 100 mg/kg, po after 24 hrs; assay type: functional
# Rattus norvegicus [22] = assay: Antiinflammatory in SKF-525A pretreated Wistar rat assessed as inhibition of carrageenan-induced paw edema at 100 mg/kg, po after 2 hrs; assay type: functional
# Rattus norvegicus [23] = assay: Antipyretic activity against LPS-induced pyresis in Wistar rat assessed as change in rectal temperature at 100 mg/kg, po after 4 hrs; assay type: functional; in short: as §3
# Rattus norvegicus [24] = assay: Antiarthritic activity against adjuvant-induced arthritis in Wistar rat assessed as inhibition of paw edema at 100 mg/kg, po on day 8; assay type: functional; settings: 192 h; in short: as §1
# Rattus norvegicus [25] = assay: Antiarthritic activity against adjuvant-induced arthritis in Wistar rat assessed as inhibition of paw edema at 100 mg/kg, po on day 13; assay type: functional; settings: 312 h; in short: as §1
# Rattus norvegicus [26] = assay: Antipyretic activity against LPS-induced pyresis in Wistar rat assessed as change in rectal temperature at 100 mg/kg, po after 1 hr; assay type: functional; in short: as §3
# Rattus norvegicus [27] = assay: Antiinflammatory activity in Wistar rat assessed as inhibition of carrageenan-induced paw edema at 10 mg/kg, after 4 hrs; assay type: functional
# In short: (§6)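 Male Wistar rats, 170 ± 20 g, dosed orally; 0.1 ml of 1% carrageenan injected into the right hind paw subplantar region 1 h after dosing. Paw volume read by plethysmometer at 0, 1, 2, 3, 4, 6 and 24 h after carrageenan. Percent inhibition of edema is calculated against the control group. n = 6, mean ± SEM.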
# Rattus norvegicus [28] = assay: Toxicity in 24 hrs fasted Wistar rat assessed as ulcer index at 30 mg/kg, po after 6 hrs; assay type: organism-based; set-up: dose 30 mg/kg, route oral; settings: in vivo; in short: as §5
# Rattus norvegicus [29] = assay: Antiarthritic activity against adjuvant-induced arthritis in Wistar rat assessed as inhibition of paw edema at 10 mg/kg, po on day 8; assay type: functional; settings: 192 h; in short: as §1
# Rattus norvegicus [30] = species: Rattus norvegicus; assay: animal or person; settings: Wistar, 2 h, read-out: Inhibition
# Rattus norvegicus [31] = assay: Antiarthritic activity against adjuvant-induced arthritis in Wistar rat assessed as inhibition of paw edema at 10 mg/kg, po on day 3; assay type: functional; settings: 72 h; in short: as §1
# Rattus norvegicus [32] = assay: Toxicity in 24 hrs fasted Wistar rat assessed as ulcer index […], po after 14 days; assay type: organism-based; set-up: route oral; settings: in vivo, 336 h; in short: as §5
# Rattus norvegicus [33] = assay: Antiinflammatory activity in Wistar rat assessed as inhibition of carrageenan-induced paw edema at 10 mg/kg, after 3 hrs; assay type: functional; in short: as §6
# Rattus norvegicus [34] = assay: Antiarthritic activity against adjuvant-induced arthritis in Wistar rat assessed as weight change at 10 mg/kg, po; assay type: functional; in short: as §1
# Rattus norvegicus [35] = assay: Antiinflammatory activity in Wistar rat assessed as inhibition of carrageenan-induced paw edema at 10 mg/kg, after 24 hrs; assay type: functional; in short: as §2
# Rattus norvegicus [36] = assay: Antiinflammatory activity in Wistar rat assessed as inhibition of carrageenan-induced paw edema at 10 mg/kg, after 1 hr; assay type: functional; in short: as §6
# Rattus norvegicus [37] = assay: Antiarthritic activity against adjuvant-induced arthritis in Wistar rat assessed as inhibition of paw edema at 10 mg/kg, po on day 13; assay type: functional; settings: 312 h; in short: as §1
# Rattus norvegicus [38] = assay: Antiinflammatory activity in Wistar rat assessed as inhibition of carrageenan-induced paw edema at 10 mg/kg, after 6 hrs; assay type: functional; in short: as §2
smiles,measurement,setting,value
COc1cc2c(cc1OC)C(CC(=O)Nc1ccc(Cl)cc1)CC2 (configuration not stated),Activity,Rattus norvegicus [1],3.51 g
same,inhibition in vivo at 100 mg/kg,Rattus norvegicus [2],61.1%
same,inhibition in vivo at 100 mg/kg,Rattus norvegicus [3],64.3%
same,Activity,Rattus norvegicus [4],0.17 °C
same,inhibition in vivo at 100 mg/kg,Mus musculus [5],73.5%
same,inhibition in vivo at 100 mg/kg,Rattus norvegicus [6],70%
same,inhibition in vivo at 100 mg/kg,Rattus norvegicus [7],60.9%
same,Activity,Mus musculus [8],9.17
same,inhibition in vivo at 100 mg/kg,Rattus norvegicus [9],28.6%
same,inhibition in vivo at 100 mg/kg,Rattus norvegicus [10],56.7%
same,inhibition in vivo at 100 mg/kg,Rattus norvegicus [11],57.9%
same,inhibition in vivo at 100 mg/kg,Rattus norvegicus [12],71.9%
same,Activity,Rattus norvegicus [13],0.4 °C
same,Activity,Rattus norvegicus [14],-1.69 °C
same,Activity,Rattus norvegicus [15],-0.54 °C
same,inhibition in vivo at 100 mg/kg,Rattus norvegicus [16],63%
same,inhibition in vivo at 100 mg/kg,Rattus norvegicus [17],60.9%
same,Activity,Rattus norvegicus [18],0.41 °C
same,UI,Rattus norvegicus [19],0
same,inhibition in vivo at 100 mg/kg,Rattus norvegicus [20],59.6%
same,inhibition in vivo at 100 mg/kg,Rattus norvegicus [21],68.2%
same,inhibition in vivo at 100 mg/kg,Rattus norvegicus [22],56.1%
same,Activity,Rattus norvegicus [23],-0.11 °C
same,inhibition in vivo at 100 mg/kg,Rattus norvegicus [24],8.08%
same,inhibition in vivo at 100 mg/kg,Rattus norvegicus [25],4.69%
same,Activity,Rattus norvegicus [26],-0.47 °C
COc1ccc2c(c1)c(CC(=O)O)c(C)n2C(=O)c1ccc(Cl)cc1 [INDOMETHACIN],inhibition in vivo at 10 mg/kg,Rattus norvegicus [27],57.8%
same,UI,Rattus norvegicus [28],31.37
same,Activity,Rattus norvegicus [4],0.3 °C
same,inhibition in vivo at 100 mg/kg,Mus musculus [5],51.5%
same,Activity,Mus musculus [8],16.83
same,inhibition in vivo at 10 mg/kg,Rattus norvegicus [29],43.9%
same,Activity,Rattus norvegicus [13],0.55 °C
same,inhibition in vivo at 10 mg/kg,Rattus norvegicus [30],58%
same,inhibition in vivo at 10 mg/kg,Rattus norvegicus [31],37.5%
same,UI,Rattus norvegicus [32],42
same,inhibition in vivo at 10 mg/kg,Rattus norvegicus [33],65.2%
same,Activity,Rattus norvegicus [34],5.68 g
same,Activity,Rattus norvegicus [14],-1.03 °C
same,Activity,Rattus norvegicus [15],-0.11 °C
same,inhibition in vivo at 10 mg/kg,Rattus norvegicus [35],13.3%
same,inhibition in vivo at 10 mg/kg,Rattus norvegicus [36],50%
same,Activity,Rattus norvegicus [18],0.35 °C
same,inhibition in vivo at 10 mg/kg,Rattus norvegicus [37],46.5%
same,Activity,Rattus norvegicus [23],0.22 degrees C
same,inhibition in vivo at 10 mg/kg,Rattus norvegicus [38],48.1%
same,Activity,Rattus norvegicus [26],-0.39 °C
